Our source for the CC50 and EC50 values is ChEMBL document CHEMBL1139499, “Nucleotides and pronucleotides of 2,2-bis(hydroxymethyl)methylenecyclopropane analogues of purine nucleosides: synthesis and antiviral activity” (J Med Chem, 2005).

Experiment [1] deals with Daudi. Put plainly: Cytotoxic concentration to inhibit replication in daudi cells. Format: functional. To be noted: Homo sapiens.
Experiment [2] relates to Human alphaherpesvirus 1. Put plainly: Effective concentration required to inhibit herpes simplex virus 1 in vero cells in plaque reduction assay. The experiment is classed as functional, organism-based. To be noted: Human alphaherpesvirus 1, Vero. Put shortly:
(§1)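 HSV-1 and HSV-2 assayed in Vero cells by plaque reduction. Single experiments unless specified otherwise.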

Experiment [3] deals with Human alphaherpesvirus 2. Description: Effective concentration required to inhibit herpes simplex virus 2 in vero cells in plaque reduction assay. Conditions: Human alphaherpesvirus 2, Vero. Format: functional, organism-based. Put shortly:
as §1

The subject of experiment [4] is HFF. Description: Cytotoxic concentration to inhibit Herpes simplex virus 1 infected HFF cells. The experiment is classed as functional. To be noted: Homo sapiens. Put shortly:
(§2)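 HSV-1 and HSV-2 assayed in HFF cells by cytopathic effect (CPE) inhibition and by plaque reduction. Cytotoxicity measured in HFF cells. Single experiments unless specified otherwise.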

Experiment [5] relates to Human alphaherpesvirus 1. Put plainly: Effective concentration required to inhibit herpes simplex virus 1 in BSC-1 cells in ELISA. Format: functional, organism-based. Conditions: Human alphaherpesvirus 1, BSC-1. An outline of the steps: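 HSV-1 assayed in BSC-1 cells with ELISA read-out; cytotoxicity in these assays determined in KB cells. Single experiments unless specified otherwise.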

Experiment [6] concerns HFF. Put plainly: Cytotoxic concentration to inhibit Herpes simplex virus 2 infected HFF cells. Format: functional. Conditions: Homo sapiens. An outline of the steps:
as §2

The subject of experiment [7] is KB (Homo sapiens). Put plainly: Cytotoxic concentration required to inhibit KB cells.
The subject of experiment [8] is HFF. Put plainly: Cytotoxic concentration to inhibit replication in HFF cells in cytopathic effect inhibition assay. Conditions: Homo sapiens. The experiment is classed as functional. An outline of the steps: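 Human CMV (Towne and AD169 strains) grown in HFF cell culture; antiviral effect read by plaque reduction or by cytopathic effect (CPE) inhibition. Cytotoxicity measured in HFF cells. Single experiments unless specified otherwise.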
In general terms: Cytopathic effects are the visible damage that an infection or toxin causes in cultured cells.

The subject of experiment [9] is Vero. Description: Cytotoxic concentration required to inhibit herpes simplex virus 1 infected vero cells. The experiment is classed as functional. Conditions: Chlorocebus sabaeus.
Experiment [10] relates to Vero. Description: Cytotoxic concentration required to inhibit herpes simplex virus 2 infected vero cells. The experiment is classed as functional. To be noted: Chlorocebus sabaeus.
In experiment [11] the test system is Human alphaherpesvirus 2. Description: Effective concentration required to inhibit herpes simplex virus 2 in HFF cells in cytopathic effect (CPE) assay. The experiment is classed as functional, organism-based. To be noted: Human alphaherpesvirus 2, HFF. Put shortly:
as §2

Experiment [12] deals with Human gammaherpesvirus 4. Description: Effective concentration required to inhibit Epstein-barr virus replication in daudi cells in viral capsid immunofluorescence ELISA. Format: functional, organism-based. To be noted: human gammaherpesvirus 4, Daudi. (In general: ELISA stands for enzyme-linked immunosorbent assay.)
The subject of experiment [13] is Human alphaherpesvirus 1. Put plainly: Effective concentration required to inhibit herpes simplex virus 1 in HFF cells in cytopathic effect (CPE) assay. Format: functional, organism-based. Conditions: Human alphaherpesvirus 1, HFF. An outline of the steps:
as §2

Experiment [14] in a line: Effective concentration required to inhibit varicella zoster virus replication in HFF cells. Format: functional, cell-based. To be noted: Human alphaherpesvirus 3, HFF. An outline of the steps:
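VZV assayed in HFF cells by cytopathic effect (CPE) inhibition or by plaque reduction. Single experiments unless specified otherwise.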

For experiment [15], the species on record is Homo sapiens. Description: Cytotoxic concentration to inhibit replication in 2.2.15 cells. Format: functional. To be noted: HepG2 2.2.15.
In experiment [16] the test system is Hepatitis B virus. Description: Effective concentration required to inhibit hepatitis B virus replication in 2.2.15 cells in DNA hybridization assay. Format: functional, organism-based. Conditions: HepG2 2.2.15. An outline of the steps:
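HBV assayed in 2.2.15 cells by DNA hybridization. CC50 values are those from the EBV/H-1 cytotoxicity determination, run in CEM cells. Single experiments unless specified otherwise.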

By CC50 is commonly meant the concentration that lowers cell viability or growth by half. A high value points to lower toxicity to the cells. The term EC50 denotes the concentration giving half of the maximal effect. Turning to `Nc1nc2c(ncn2COCCO)c(=O)[nH]1` [ACYCLOVIR], the CC50 in experiment [1] was above 222 µM; in experiment [4] it was above 444 µM; in experiment [6], above 444 µM; in experiment [7] it was above 100 µM; in [8] it was above 444 µM; in experiment [9], above 200 µM. In experiment [10], the CC50 is above 200 µM. Besides, the EC50 turned out to be 13.5 µM in [2]; 32.3 µM in [3]; 1500 nM in experiment [5]; 6.7 µM in experiment [11]; 1100 nM in experiment [12]; 900 nM in experiment [13]. In [14], this molecule registered an EC50 of 1600 nM.

Take `Nc1ccn([C@@H]2CS[C@H](CO)O2)c(=O)n1` [LAMIVUDINE]: the CC50 in experiment [15] is above 100 µM. In experiment [16], this molecule gave an EC50 of 50 nM.
